This is an account of results in ChEMBL document CHEMBL1148479, “Antineoplastic agents. 520. Isolation and structure of irciniastatins A and B from the Indo-Pacific marine sponge Ircinia ramosa” (2004).

SMILES strings stand for the structures. Values after ≈ are worked out from the molar mass of the structure shown. Bounds are passed on as bounds.

What all share (type): functional
The test system of assay [1] is BXPC-3. The assay can be described thus: Compound was tested for cancer cell line growth inhibition against human pancreas (BXPC-3) cell line. In a few lines:
(§1)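 NCI sulforhodamine B protocol. Cells in 5% fetal bovine serum/RPMI1640 are seeded in 96-well plates and incubated 24 h, then exposed to serial compound dilutions for 48 h. Cells are fixed with trichloroacetic acid, stained with SRB and read by microplate reader. GI50 is the concentration giving a 50% reduction in net protein increase, calculated from optical density.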

For assay [2], the system named is Cryptococcus neoformans. As to the kind of experiment: Compound was tested for minimum inhibitory concentration against Cryptococcus neoformans ATCC 90112. The method, boiled down:
(§2)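 Standard broth microdilution susceptibility method. The fungal test follows the M27-A yeast reference standard. MIC is the lowest concentration that inhibits all visible growth of the organism (optically clear wells).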

In assay [3] the test system is DU-145. The assay can be described thus: Compound was tested for cancer cell line growth inhibition against human prostate (DU-145) cell line. The method, boiled down: as §1
Assay [4] deals with HUVEC. The assay can be described thus: Compound was tested for cancer cell line growth inhibition against human umbilical vein endothelial cells.
Assay [5] concerns KM-20L2. As to the kind of experiment: Compound was tested for cancer cell line growth inhibition against human colon (KM20L2) cell line. In a few lines:
as §1

The subject of assay [6] is MCF7. The assay can be described thus: Compound was tested for cancer cell line growth inhibition against human breast (MCF-7) cell line. In a few lines:
as §1

Assay [7] concerns NCI-H460. The assay can be described thus: Compound was tested for cancer cell line growth inhibition against lung cancer cells (NCI-H460). Particulars: Homo sapiens. The method, boiled down:
as §1

Assay [8] relates to Neisseria gonorrhoeae. As to the kind of experiment: Compound was tested for minimum inhibitory concentration against Neisseria gonorrhoeae ATCC 49226. The method, boiled down:
as §2

The test system of assay [9] is P388. As to the kind of experiment: Compound was tested for cancer cell line growth inhibition against murine P388 leukemia cell line. Particulars: Mus musculus. The method, boiled down:
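Murine P388 leukemia cells are grown in 10% horse serum/Fisher medium for 24 h, then incubated 48 h with serial compound dilutions. Cells are counted on a particle counter, and ED50 for growth inhibition is calculated from the counts.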

The test system of assay [10] is SF-268. As to the kind of experiment: Compound was tested for cancer cell line growth inhibition against human central nervous system (SF268) cell line. The method, boiled down: as §1

Broadly, the GI50 is the concentration that inhibits growth by half. The term MIC denotes the least concentration at which growth counts as inhibited. High values mean a need for much substance, low ones inhibition by little substance. `C=C(C)CC(OC)[C@H](O)C(=O)N[C@@H](OC)[C@@H]1C[C@@H](O)C(C)(C)[C@@H](C[C@H](O)[C@@H](C)[C@H]2Cc3c(C)c(O)cc(O)c3C(=O)O2)O1` (stereo not given in full) [IRCINIASTATIN A]: the 50% growth inhibitory concentration (GI50) was 0.5 ng/mL (≈ 0.82 nM) in [1]; 1.6 ng/mL (≈ 2.62 nM) in assay [3]; under 0.5 ng/mL in assay [4]; 2.1 ng/mL (≈ 3.44 nM) in assay [5]; 0.66 ng/mL (≈ 1.08 nM) in assay [6]; 0.73 ng/mL (≈ 1.2 nM) in assay [7]. In addition, the values for the concentration for 50% growth inhibition (GI50) in [9] and in assay [10] were 6 ng/mL (≈ 9.84 nM) and 1.2 ng/mL (≈ 1.97 nM), respectively. For the same compound, the minimal inhibitory concentration (MIC) in assay [2] came out at 16000 ng/mL (≈ 26200 nM); in assay [8], 64000 ng/mL (≈ 105000 nM).
